The values below come from ChEMBL document CHEMBL1138380, “4-Aminopyrimidines as novel HIV-1 inhibitors” (Bioorg Med Chem Lett, 2007).

Tested on in one series: not listed separately
Kind of series: Cytotoxicity against HEK293T cells after 48 hrs. It counts as cell-based, HEK-293T. As to conditions: human. Put shortly:
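293T cells seeded at 700 cells/well in 1536-well format and cultured 24 h at 37 °C under 5% CO2. Compounds serially diluted in DMSO were added. After culture, viability was read by Alamar Blue diluted 1:1 in DMEM, incubated 4 h at room temperature, with fluorescence intensity measured.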
On to `CCc1ncnc(NC(CC)c2ccc(-c3ccccc3)cc2)c1Cl` (stereo not drawn), for which the CC50 at 48 h was more than 10000 nM.
As to `CCc1ncnc(NC(C)c2ccc(NC(=O)N(C)CCCN(C)C(C)=O)cc2)c1Cl` (stereo not drawn), the CC50 at 48 h was more than 10000 nM.
`CCC(Nc1cc(C)ncn1)c1ccc(Oc2ccc(F)cc2)cc1` (stereo not drawn) came in with a cytotoxic concentration (CC50) at 48 h of more than 10000 nM.
On the same count and under the same terms, the figure for `CCCc1cc(NC(CC)c2ccc(Oc3ccc(F)cc3)cc2)ncn1` (stereo not drawn) is more than 10000 nM; for `CCC(Nc1cc(COC)ncn1)c1ccc(Oc2ccc(F)cc2)cc1` (stereo not drawn) it is more than 10000 nM.
Same read-out and setting: the figure for `CCc1ncnc(NC(CC)c2ccc([N+](=O)[O-])cc2)c1Cl` (stereo not drawn) is more than 10000 nM.
Still for that read-out and setting: the same measure for `CCc1ncnc(NC(C)c2ccc3ccccc3n2)c1Cl` (stereo not drawn): more than 10000 nM; for `CCc1ncnc(NC(C)c2ccc(OC(=O)NCCCOCCCNC(C)=O)cc2)c1Cl` (stereo not drawn): more than 10000 nM; for `CCc1ncnc(NC(C)c2ccc(OC(=O)N(C)C)cc2)c1Cl` (stereo not drawn): more than 10000 nM.
As to `CCc1nc(C)nc(NC(CC)c2ccc(Oc3ccc(F)cc3)cc2)c1Br` (stereo not drawn), the CC50 at 48 h was more than 10000 nM.
Same read-out and setting: the same measure for `CCc1ncnc(NC(C)c2ccc(OC(=O)NCCOCCOCCOCCNC(C)=O)cc2)c1Cl` (stereo not drawn): more than 10000 nM.
Take `CCc1ncnc(NC(C)c2ccc3c(c2)NCCO3)c1Cl` (stereo not drawn): the CC50 at 48 h was more than 10000 nM.
On the same count and under the same terms, the figure for `CCc1ncnc(NC(C)c2ccc3ccccc3c2)c1Cl` (stereo not drawn) is more than 10000 nM.
Same read-out and setting: the figure for `CCc1ncnc(NC(C)c2ccc(NC(=O)N(C)CCOCCN(C)C(C)=O)cc2)c1Cl` (stereo not drawn) is more than 10000 nM.
On to `CCc1ncnc(NC(C)c2sc3ccccc3c2C)c1Cl` (stereo not drawn), for which the cytotoxic concentration (CC50) at 48 h is more than 10000 nM.
`CCCc1ncnc(NC(CC)c2ccc(Oc3ccc(F)cc3)cc2)c1Br` (stereo not drawn) showed a 50% cytotoxic concentration (CC50) at 48 h of more than 10000 nM.
`CCc1ncnc(NC(CC)c2ccc(N(C)C)cc2)c1Cl` (stereo not drawn): the CC50 at 48 h is more than 10000 nM.
`CCc1ncnc(NC(C)c2ccc(OC(=O)N(C)CCCN(C)C(C)=O)cc2)c1Cl` (stereo not drawn) yielded a cytotoxic concentration (CC50) at 48 h of more than 10000 nM.
Same read-out and setting: the same measure for `CCc1ncnc(NC(CC)c2ccc(C(C)(C)C)cc2)c1Cl` (stereo not drawn): more than 10000 nM; for `CCc1ncnc(NC(C)c2ccc(C(C)(C)C)cc2)c1Cl` (stereo not drawn): more than 10000 nM.
Still for that read-out and setting: the figure for `CCc1ncnc(NC(C)c2ccc(NC(C)=O)cc2)c1Cl` (stereo not drawn) is more than 10000 nM; for `CCc1ncnc(NC(C)c2ccc(NC(=O)CCCC[C@@H]3SC[C@@H]4NC(=O)N[C@@H]43)cc2)c1Cl` (stereo partly drawn) it is more than 10000 nM.
Still for that read-out and setting: the same measure for `CCc1ncnc(NC(C)c2ccc(OC(=O)NCCCNC(C)=O)cc2)c1Cl` (stereo not drawn): more than 10000 nM.
Turning to `CCC(Nc1nc(C)nc(Cl)c1N)c1ccc(Oc2ccc(F)cc2)cc1` (stereo not drawn), the CC50 at 48 h was more than 10000 nM.
The same measure, in the same setting: the same measure for `CCc1ncnc(NC(C)c2cc3c(cc2O)CCCC3)c1Cl` (stereo not drawn): more than 10000 nM; for `CCc1ncnc(NCc2ccc(C(C)(C)C)cc2)c1Cl`: more than 10000 nM; for `CCc1ncnc(NC(C)c2ccc3c(c2)N=C(NCCO)CO3)c1Cl` (stereo not drawn): more than 10000 nM.
Still for that read-out and setting: the same measure for `CCc1ncnc(NC(C)c2ccc(OC(=O)N(C)CCOCCN(C)C(C)=O)cc2)c1Cl` (stereo not drawn): more than 10000 nM; for `CCc1ncnc(N(C)C(C)c2ccc(OC(=O)N(C)CCOCCN(C)C(C)=O)cc2)c1Cl` (stereo not drawn): more than 10000 nM; for `CCc1ncnc(NC(CC)c2ccc(Oc3ccc(F)cc3)cc2)c1Br` (stereo not drawn): more than 10000 nM.
Same read-out and setting: the same measure for `CCc1ncnc(NC(C)c2cccc3ccccc23)c1Cl` (stereo not drawn): more than 10000 nM.
For the compound `O=C1Nc2ccc(Cl)cc2C(C#CC2CC2)(C(F)(F)F)O1` (single isomer, unassigned) [EFAVIRENZ], half-maximal cytotoxicity (CC50 at 48 h) was put at 10000 nM.
The same measure, in the same setting: the same measure for `CCc1ncnc(NC(C)c2cc3cccc(OC)c3o2)c1Cl` (stereo not drawn): more than 10000 nM; for `Cc1ccnc2c1NC(=O)c1cccnc1N2C1CC1` [NEVIRAPINE]: more than 10000 nM.
Same read-out and setting: the figure for `CCc1ncnc(NC(C)c2ccc(OC(=O)NCCOCCNC(C)=O)cc2)c1Cl` (stereo not drawn) is more than 10000 nM.
Still for that read-out and setting: the same measure for `CCc1ncnc(NC(C)c2ccc3c(c2)CCCC3)c1Cl` (stereo not drawn): more than 10000 nM.
`CCc1ncnc(NC(C)c2ccc3c(c2)N(C(C)=O)CCO3)c1Cl` (stereo not drawn) registered a cytotoxic concentration (CC50) at 48 h of more than 10000 nM.
Same read-out and setting: the figure for `CCc1ncnc(N(C)C(C)c2ccc(OC(=O)N(C)C)cc2)c1Cl` (stereo not drawn) is more than 10000 nM; for `CCc1ncnc(NC(CC)c2ccc(Oc3ncnc4ccccc34)cc2)c1Cl` (stereo not drawn) it is more than 10000 nM.

The next series concerns Human immunodeficiency virus. The series can be described thus: Antiviral activity against HIV in HEK293T cells after 48 hrs. As to conditions: Human immunodeficiency virus 1, HEK-293T. The series is classed as functional, organism-based. In outline:
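HEK 293T cells grown in DMEM with 10% FBS and Pen/Strep/glutamine, seeded at 700 cells/well in 1536-well format, then cultured 24 h at 37 °C under 5% CO2. Compounds serially diluted in DMSO were added and incubated 1 h at 37 °C. Cells were then infected with HIV reporter virus at MOI ~1.0 and cultured 48 h at 37 °C. Read-out was luciferase activity.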
`CCc1ncnc(NC(CC)c2ccc(-c3ccccc3)cc2)c1Cl` (stereo not drawn) had an EC50 of 17 nM. That is a double-digit nanomolar value.
Same read-out and setting: the same measure for `CCc1ncnc(NC(C)c2ccc(NC(=O)N(C)CCCN(C)C(C)=O)cc2)c1Cl` (stereo not drawn): 4890 nM.
Same read-out and setting: the same measure for `CCC(Nc1cc(C)ncn1)c1ccc(Oc2ccc(F)cc2)cc1` (stereo not drawn): 324 nM; for `CCCc1cc(NC(CC)c2ccc(Oc3ccc(F)cc3)cc2)ncn1` (stereo not drawn): 96 nM.
`CCC(Nc1cc(COC)ncn1)c1ccc(Oc2ccc(F)cc2)cc1` (stereo not drawn) showed a half-maximal effective concentration (EC50) of 31 nM.
Still for that read-out and setting: the figure for `CCc1ncnc(NC(CC)c2ccc([N+](=O)[O-])cc2)c1Cl` (stereo not drawn) is 2660 nM.
Compound `CCc1ncnc(NC(C)c2ccc3ccccc3n2)c1Cl` (stereo not drawn) registered an EC50 of 42 nM. Compared with the last compound, the EC50 is about 63-fold lower.
Still for that read-out and setting: the figure for `CCc1ncnc(NC(C)c2ccc(OC(=O)NCCCOCCCNC(C)=O)cc2)c1Cl` (stereo not drawn) is 5 nM; for `CCc1ncnc(NC(C)c2ccc(OC(=O)N(C)C)cc2)c1Cl` (stereo not drawn) it is 4 nM.
`CCc1nc(C)nc(NC(CC)c2ccc(Oc3ccc(F)cc3)cc2)c1Br` (stereo not drawn) came in with an EC50 of 18 nM. Against the preceding compound, the EC50 is about 4.5-fold higher.
Turning to `CCc1ncnc(NC(C)c2ccc(OC(=O)NCCOCCOCCOCCNC(C)=O)cc2)c1Cl` (stereo not drawn), the EC50 was 190 nM.
On the same count and under the same terms, the same measure for `CCc1ncnc(NC(C)c2ccc3c(c2)NCCO3)c1Cl` (stereo not drawn): 29 nM; for `CCc1ncnc(NC(C)c2ccc3ccccc3c2)c1Cl` (stereo not drawn): 139 nM.
Same read-out and setting: the figure for `CCc1ncnc(NC(C)c2ccc(NC(=O)N(C)CCOCCN(C)C(C)=O)cc2)c1Cl` (stereo not drawn) is 3020 nM; for `CCc1ncnc(NC(C)c2sc3ccccc3c2C)c1Cl` (stereo not drawn) it is 816 nM; for `CCCc1ncnc(NC(CC)c2ccc(Oc3ccc(F)cc3)cc2)c1Br` (stereo not drawn) it is 760 nM.
On the same count and under the same terms, the same measure for `CCc1ncnc(NC(CC)c2ccc(N(C)C)cc2)c1Cl` (stereo not drawn): 341 nM; for `CCc1ncnc(NC(C)c2ccc(OC(=O)N(C)CCCN(C)C(C)=O)cc2)c1Cl` (stereo not drawn): 327 nM; for `CCc1ncnc(NC(CC)c2ccc(C(C)(C)C)cc2)c1Cl` (stereo not drawn): 28 nM.
In the case of `CCc1ncnc(NC(C)c2ccc(C(C)(C)C)cc2)c1Cl` (stereo not drawn), the EC50 is 16 nM.
On the same count and under the same terms, the figure for `CCc1ncnc(NC(C)c2ccc(NC(C)=O)cc2)c1Cl` (stereo not drawn) is 1190 nM; for `CCc1ncnc(NC(C)c2ccc(NC(=O)CCCC[C@@H]3SC[C@@H]4NC(=O)N[C@@H]43)cc2)c1Cl` (stereo partly drawn) it is 622 nM.
Still for that read-out and setting: the same measure for `CCc1ncnc(NC(C)c2ccc(OC(=O)NCCCNC(C)=O)cc2)c1Cl` (stereo not drawn): 190 nM; for `CCC(Nc1nc(C)nc(Cl)c1N)c1ccc(Oc2ccc(F)cc2)cc1` (stereo not drawn): 15 nM; for `CCc1ncnc(NC(C)c2cc3c(cc2O)CCCC3)c1Cl` (stereo not drawn): 778 nM.
As to `CCc1ncnc(NCc2ccc(C(C)(C)C)cc2)c1Cl`, the EC50 was 331 nM. This EC50 is about 2.4-fold lower than that of the compound before.
Still for that read-out and setting: the same measure for `CCc1ncnc(NC(C)c2ccc3c(c2)N=C(NCCO)CO3)c1Cl` (stereo not drawn): 353 nM; for `CCc1ncnc(NC(C)c2ccc(OC(=O)N(C)CCOCCN(C)C(C)=O)cc2)c1Cl` (stereo not drawn): 4 nM.
The same measure, in the same setting: the same measure for `CCc1ncnc(N(C)C(C)c2ccc(OC(=O)N(C)CCOCCN(C)C(C)=O)cc2)c1Cl` (stereo not drawn): more than 10000 nM; for `CCc1ncnc(NC(CC)c2ccc(Oc3ccc(F)cc3)cc2)c1Br` (stereo not drawn): 3 nM.
Same read-out and setting: the same measure for `CCc1ncnc(NC(C)c2cccc3ccccc23)c1Cl` (stereo not drawn): 95 nM.
`O=C1Nc2ccc(Cl)cc2C(C#CC2CC2)(C(F)(F)F)O1` (single isomer, unassigned) [EFAVIRENZ] showed a concentration giving a half-maximal response (EC50) of 0.5 nM.
Same read-out and setting: the figure for `CCc1ncnc(NC(C)c2cc3cccc(OC)c3o2)c1Cl` (stereo not drawn) is 691 nM.
Same read-out and setting: the same measure for `Cc1ccnc2c1NC(=O)c1cccnc1N2C1CC1` [NEVIRAPINE]: 50 nM; for `CCc1ncnc(NC(C)c2ccc(OC(=O)NCCOCCNC(C)=O)cc2)c1Cl` (stereo not drawn): 5 nM; for `CCc1ncnc(NC(C)c2ccc3c(c2)CCCC3)c1Cl` (stereo not drawn): 170 nM.
Consider `CCc1ncnc(NC(C)c2ccc3c(c2)N(C(C)=O)CCO3)c1Cl` (stereo not drawn), for which a half-maximal effect (EC50) was put at 35 nM.
The same measure, in the same setting: the same measure for `CCc1ncnc(N(C)C(C)c2ccc(OC(=O)N(C)C)cc2)c1Cl` (stereo not drawn): more than 10000 nM; for `CCc1ncnc(NC(CC)c2ccc(Oc3ncnc4ccccc34)cc2)c1Cl` (stereo not drawn): 48 nM.

As usually defined, the CC50 is the concentration that lowers cell viability or growth by half. High values mean lower toxicity to the cells, low ones greater toxicity to the cells. What is called EC50 is the concentration giving half of the maximal effect. Low readings indicate greater potency, high ones weaker potency.
